The source of these data is ChEMBL document CHEMBL1151259, “Hemisynthetic secofriedelane triterpenes with inhibitory activity against the growth of human tumor cell lines in vitro” (J Nat Prod, 2004).

In test [1] the test system is MCF7. The test is described as follows: Cytotoxicity against human MCF7 cells after 48 hrs by SRB assay. It is filed as functional, cell-based. To be noted: MCF7, 48 h. Put shortly:
(§1)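 Compounds dissolved in DMSO and freshly diluted in culture medium, final DMSO 0.25%. Growth inhibition read by sulforhodamine B protein staining per the NCI screening protocol. Doxorubicin as positive control. GI50 given as mean ± SEM of 3-6 independent experiments, each in duplicate.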

Test [2] concerns NCI-H460. The test is described as follows: Cytotoxicity against human NCI-H460 cells after 48 hrs by SRB assay. It is filed as functional, cell-based. To be noted: NCI-H460, 48 h. In a few lines: as §1
On the technique in general: Sulforhodamine B stains cellular protein and so reports cell mass.

The subject of test [3] is SF-268. The experiment in a line: Cytotoxicity against human SF268 cells after 48 hrs by SRB assay. The test is classed as functional, cell-based. To be noted: SF-268, 48 h. Put shortly: as §1
A short description of test [4]: Antiproliferative activity against human lymphocytes. The test is classed as cell-based. The conditions noted are these: Lymphocyte.

What is called GI50 is the concentration giving 50% growth inhibition. One may read the IC50 as the concentration that gives 50% inhibition. Low readings indicate inhibition by little substance, high ones a need for much substance.

For the molecule `CC(=O)[C@@]1(C)CC[C@H]2[C@@](C)(CC[C@@]3(C)[C@@H]4CC(C)(C)CC[C@]4(C)CC[C@]23C)[C@@H]1CCC(=O)O`, the 50% growth inhibitory concentration (GI50) in test [1] amounted to 26.9 µM; in test [2], 32.8 µM; in test [3], 24.6 µM.

Turning to `C[C@@H](C(=O)O)[C@@]1(C)CC[C@H]2[C@@](C)(CC[C@@]3(C)[C@@H]4CC(C)(C)CC[C@]4(C)CC[C@]23C)[C@@H]1CC=O`, the IC50 in test [1] is 5.4 µM; in test [4], 10.7 µM; in test [2], 5.4 µM; in test [3], 5.4 µM.

Regarding `CC1(C)CC[C@]2(C)CC[C@]3(C)[C@H]4CC[C@@]5(C)[C@@H](CCC(=O)[C@]5(C)O)[C@]4(C)CC[C@@]3(C)[C@@H]2C1`, the concentration for 50% growth inhibition (GI50) in test [1], in test [2] and in test [3] was greater than 50 µM throughout.

For `COC(=O)CC[C@H]1[C@]2(C)CC[C@@]3(C)[C@@H]4CC(C)(C)CC[C@]4(C)CC[C@]3(C)[C@H]2CC[C@]1(C)C(C)=O`, the GI50 in test [1], in test [2] and in test [3] was greater than 110 µM throughout.

As to `COc1cccc2c1C(=O)c1c(O)c3c(c(O)c1C2=O)C[C@@](O)(C(=O)CO)C[C@@H]3O[C@H]1C[C@H](N)[C@H](O)[C@H](C)O1` [DOXORUBICIN], the GI50 in test [1] amounted to 0.0428 µM; in test [2] it was 0.094 µM; in test [3], 0.094 µM.

`COC(=O)C[C@H]1[C@]2(C)CC[C@@]3(C)[C@@H]4CC(C)(C)CC[C@]4(C)CC[C@]3(C)[C@H]2CC[C@]1(C)C(C)=O`: the GI50 in test [1] is 101 µM; in test [2] it was 93.9 µM; in test [3] it was 106 µM.

As to `CC1(C)CC[C@]2(C)CC[C@]3(C)[C@H]4CC[C@@]5(C)[C@@H](CCC(=O)[C@@]5(C)O)[C@]4(C)CC[C@@]3(C)[C@@H]2C1`, the GI50 in test [1], in test [2] and in test [3] was greater than 110 µM each time.

For the molecule `CC(=O)[C@@]1(C)CC[C@H]2[C@@](C)(CC[C@@]3(C)[C@@H]4CC(C)(C)CC[C@]4(C)CC[C@]23C)[C@@H]1CC(=O)O`, the 50% growth inhibitory concentration (GI50) in test [1] came out at 10.9 µM; in test [2] it was 17.6 µM; in test [3] it was 12.9 µM.
